According to ChEMBL document CHEMBL1914368, “Imidazo[1,5-a]quinoxalines as irreversible BTK inhibitors for the treatment of rheumatoid arthritis” (Bioorg Med Chem Lett, 2011):

Experiments:
[1] = tested on: Hepatocyte growth factor receptor (Homo sapiens), P08581 [M1250T]; test: Inhibition of MET M1250T mutant relative to control; settings: concentration not given here
[2] = target: Tyrosine-protein kinase ABL1 (Homo sapiens, UniProt P00519); test: Inhibition of Abl1 relative to control
Mus musculus = test: Antiarthritic activity in C57BL/6 mouse assessed as inhibition of T-independent type 2 antigen-induced NP-specific IgM antibody titer production administered qd for 7 days by ELISA; format: functional, organism-based; settings: C57BL6
Outline: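 Female C57BL/6 mice, 8–10 weeks old, immunized ip with NP(109)-Ficoll (TI-2 antigen). Compound or vehicle given po daily for 7 days, starting 1 day before immunization. Serum was collected 6 days after immunization, and NP-specific IgM and IgG3 titers were measured by ELISA.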

[3] = target: Focal adhesion kinase 1 (Homo sapiens) (UniProt Q05397); test: Inhibition of PTK2 relative to control; settings: concentration not given here
[4] = target: Serine/threonine-protein kinase B-raf (Homo sapiens) (UniProt P15056); test: Inhibition of B-Raf relative to control; settings: concentration not given here
[5] = target: Glycogen synthase kinase-3 beta (Homo sapiens) (UniProt P49841); test: Inhibition of GSK3B relative to control; settings: concentration not given here
[6] = target: Tyrosine-protein kinase SYK (Homo sapiens) (UniProt P43405); test: Inhibition of SYK relative to control; settings: concentration not given here
[7] = target: 3-phosphoinositide-dependent protein kinase 1 (Homo sapiens) (UniProt O15530); test: Inhibition of PDK1 relative to control; settings: concentration not given here
Chain of 3-phosphoinositide-dependent protein kinase 1 (Homo sapiens) (O15530 whole entry): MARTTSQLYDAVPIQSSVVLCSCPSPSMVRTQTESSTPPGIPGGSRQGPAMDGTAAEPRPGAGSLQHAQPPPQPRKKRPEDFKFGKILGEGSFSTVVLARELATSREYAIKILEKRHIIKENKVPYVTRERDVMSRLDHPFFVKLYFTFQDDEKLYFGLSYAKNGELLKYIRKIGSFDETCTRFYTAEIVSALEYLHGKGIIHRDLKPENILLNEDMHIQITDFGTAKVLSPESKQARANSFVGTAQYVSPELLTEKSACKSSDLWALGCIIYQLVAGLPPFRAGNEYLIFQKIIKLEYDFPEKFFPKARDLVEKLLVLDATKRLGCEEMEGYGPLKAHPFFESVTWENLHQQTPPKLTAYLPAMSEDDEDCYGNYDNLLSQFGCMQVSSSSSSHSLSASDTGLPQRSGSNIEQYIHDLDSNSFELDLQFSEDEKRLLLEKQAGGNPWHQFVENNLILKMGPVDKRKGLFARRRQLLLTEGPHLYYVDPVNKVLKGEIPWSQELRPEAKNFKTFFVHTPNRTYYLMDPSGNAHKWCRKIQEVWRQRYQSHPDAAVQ

[8] = target: Insulin receptor (Homo sapiens) (UniProt P06213); test: Inhibition of INSR relative to control; settings: concentration not given here
[9] = target: Tyrosine-protein kinase CSK (Homo sapiens) (UniProt P41240); test: Inhibition of CSK relative to control; settings: concentration not given here
[10] = target: Tyrosine-protein kinase Fer (Homo sapiens) (UniProt P16591); test: Inhibition of FER relative to control; settings: concentration not given here
[11] = target: Tyrosine-protein kinase Fyn (Homo sapiens, UniProt P06241); test: Inhibition of FYN relative to control
[12] = target: Vascular endothelial growth factor receptor 1 (Homo sapiens) (UniProt P17948); test: Inhibition of FLT1 relative to control; settings: concentration not given here
[13] = Volume of distribution at steady state in mouse at 2 mg/kg, iv; format: ADME, organism-based; set-up: dose 2 mg/kg, route intravenous; settings: in vivo, read-out: Vdss
Outline: (§1)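 Mouse pharmacokinetics from single dosing at 2 mg/kg iv and 10 mg/kg po. The study derived AUC, T1/2, clearance, Vss, Tmax, Cmax and oral bioavailability (%F) from the paired iv and po arms.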

[14] = target: Serine/threonine-protein kinase Chk1 (Homo sapiens) (UniProt O14757); test: Inhibition of CHEK1 relative to control; settings: concentration not given here
[15] = target: Serine/threonine-protein kinase PLK1 (Homo sapiens) (UniProt P53350); test: Inhibition of PLK1 relative to control; settings: concentration not given here
[16] = target: Tyrosine-protein kinase Tec (Homo sapiens) (UniProt P42680); test: Inhibition of TEC relative to control; settings: concentration not given here
[17] = target: Mitogen-activated protein kinase 8 (Homo sapiens) (UniProt P45983); test: Inhibition of MAPK8 relative to control; settings: concentration not given here
Chain of Mitogen-activated protein kinase 8 (Homo sapiens) (P45983 whole entry): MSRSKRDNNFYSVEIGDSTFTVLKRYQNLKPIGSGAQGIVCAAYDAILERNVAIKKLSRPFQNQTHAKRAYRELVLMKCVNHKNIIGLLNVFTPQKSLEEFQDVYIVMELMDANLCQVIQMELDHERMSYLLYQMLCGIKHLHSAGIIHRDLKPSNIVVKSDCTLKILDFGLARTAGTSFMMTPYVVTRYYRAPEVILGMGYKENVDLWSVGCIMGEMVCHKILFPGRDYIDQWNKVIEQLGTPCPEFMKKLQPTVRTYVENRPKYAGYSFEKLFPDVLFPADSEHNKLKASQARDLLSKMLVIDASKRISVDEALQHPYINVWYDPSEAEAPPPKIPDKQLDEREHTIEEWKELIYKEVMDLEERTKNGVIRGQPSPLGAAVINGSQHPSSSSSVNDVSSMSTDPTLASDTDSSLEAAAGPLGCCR

[18] = target: T1, Tyrosine-protein kinase Lck (Homo sapiens, UniProt P06239); test: Inhibition of C-terminal His6-tagged human full-length LCK expressed in Sf9 cells after 60 mins by TR-FRET Assay
Target sequence in this assay (P06239 whole entry): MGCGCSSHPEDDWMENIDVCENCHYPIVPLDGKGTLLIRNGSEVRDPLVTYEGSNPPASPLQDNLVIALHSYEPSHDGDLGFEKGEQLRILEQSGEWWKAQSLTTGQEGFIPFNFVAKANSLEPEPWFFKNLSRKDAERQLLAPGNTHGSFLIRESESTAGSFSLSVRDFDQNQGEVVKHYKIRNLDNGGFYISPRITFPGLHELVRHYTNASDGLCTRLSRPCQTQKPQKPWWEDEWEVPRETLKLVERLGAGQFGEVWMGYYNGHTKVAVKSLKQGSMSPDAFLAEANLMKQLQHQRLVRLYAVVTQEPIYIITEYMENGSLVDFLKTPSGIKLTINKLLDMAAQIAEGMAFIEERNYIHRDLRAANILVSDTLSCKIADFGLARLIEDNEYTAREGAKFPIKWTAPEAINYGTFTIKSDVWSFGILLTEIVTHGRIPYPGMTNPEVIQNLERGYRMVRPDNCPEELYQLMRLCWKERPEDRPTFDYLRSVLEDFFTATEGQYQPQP

[19] = target: Ephrin type-B receptor 3 (Homo sapiens) (UniProt P54753); test: (§2) Inhibition of EPHB3 relative to control; settings: concentration not given here
Ephrin type-B receptor 3 = Ephrin type-B receptor 3 (Homo sapiens, UniProt P54753); test: as §2
[20] = target: T2, Tyrosine-protein kinase Lyn (Homo sapiens, UniProt P07948); test: Inhibition of LYN-A expressed in Sf9 cells preincubated for 60 mins measured after 60 mins by TR-FRET Assay
T2 sequence (P07948 whole entry): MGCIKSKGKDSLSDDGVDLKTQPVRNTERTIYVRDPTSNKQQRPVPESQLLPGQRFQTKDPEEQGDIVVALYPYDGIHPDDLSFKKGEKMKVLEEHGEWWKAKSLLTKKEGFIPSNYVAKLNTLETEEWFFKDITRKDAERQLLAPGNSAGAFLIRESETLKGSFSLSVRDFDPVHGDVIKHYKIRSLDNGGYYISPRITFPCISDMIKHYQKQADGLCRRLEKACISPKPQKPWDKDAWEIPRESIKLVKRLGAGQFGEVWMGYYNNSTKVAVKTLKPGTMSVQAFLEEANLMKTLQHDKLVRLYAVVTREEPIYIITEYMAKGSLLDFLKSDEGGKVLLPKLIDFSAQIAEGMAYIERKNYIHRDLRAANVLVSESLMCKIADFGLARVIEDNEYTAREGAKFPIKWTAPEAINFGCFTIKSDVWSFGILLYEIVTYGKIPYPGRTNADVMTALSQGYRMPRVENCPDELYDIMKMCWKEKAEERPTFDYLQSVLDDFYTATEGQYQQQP
Outline: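 The compound was pre-incubated with the kinase before the enzymatic reaction was started. IC50 values are averages of two or more determinations.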

[21] = target: Receptor-type tyrosine-protein kinase FLT3 (Homo sapiens) (UniProt P36888); test: Inhibition of FLT3 relative to control; settings: concentration not given here
[22] = Tmax in mouse at 10 mg/kg, po; format: ADME, organism-based; set-up: dose 10 mg/kg, route oral; settings: in vivo; outline: as §1
[23] = target: Vascular endothelial growth factor receptor 2 (Homo sapiens) (UniProt P35968); test: Inhibition of KDR relative to control; settings: concentration not given here
[24] = target: T2, Tyrosine-protein kinase Lyn; test: Inhibition of LYN-A expressed in Sf9 cells after 60 mins by TR-FRET Assay
[25] = target: Mitogen-activated protein kinase 1 (Homo sapiens) (UniProt P28482); test: Inhibition of MAPK1 relative to control; settings: concentration not given here
Chain of Mitogen-activated protein kinase 1 (Homo sapiens) (P28482 whole entry): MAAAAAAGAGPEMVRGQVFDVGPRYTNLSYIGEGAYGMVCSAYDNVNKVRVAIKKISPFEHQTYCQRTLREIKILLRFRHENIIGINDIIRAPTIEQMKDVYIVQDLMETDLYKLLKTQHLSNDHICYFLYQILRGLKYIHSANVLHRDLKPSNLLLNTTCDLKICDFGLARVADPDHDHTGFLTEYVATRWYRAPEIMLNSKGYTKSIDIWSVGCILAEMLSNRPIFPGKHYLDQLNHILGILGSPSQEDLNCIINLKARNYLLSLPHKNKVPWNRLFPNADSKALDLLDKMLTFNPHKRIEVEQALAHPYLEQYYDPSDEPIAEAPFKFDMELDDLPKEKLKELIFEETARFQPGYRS

[26] = target: Tyrosine-protein kinase FRK (Homo sapiens, UniProt P42685); test: Inhibition of FRK relative to control
Chain of Tyrosine-protein kinase FRK (P42685 whole entry): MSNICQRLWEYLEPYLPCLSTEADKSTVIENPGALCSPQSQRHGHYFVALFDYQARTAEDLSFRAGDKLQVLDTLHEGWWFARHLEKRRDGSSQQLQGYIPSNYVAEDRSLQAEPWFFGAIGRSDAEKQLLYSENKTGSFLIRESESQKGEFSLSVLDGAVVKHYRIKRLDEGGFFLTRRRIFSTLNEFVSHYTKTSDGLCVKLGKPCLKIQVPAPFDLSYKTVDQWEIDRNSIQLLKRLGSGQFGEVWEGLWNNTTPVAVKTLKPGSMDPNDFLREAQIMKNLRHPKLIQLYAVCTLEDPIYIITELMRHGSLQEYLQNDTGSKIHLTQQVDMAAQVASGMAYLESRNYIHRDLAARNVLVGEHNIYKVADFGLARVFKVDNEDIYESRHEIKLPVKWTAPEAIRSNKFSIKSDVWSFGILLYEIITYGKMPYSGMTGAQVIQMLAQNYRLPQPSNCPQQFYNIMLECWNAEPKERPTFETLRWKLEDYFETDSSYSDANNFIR

[27] = target: T1, Tyrosine-protein kinase Lck; test: Inhibition of C-terminal His6-tagged human full-length LCK expressed in Sf9 cells preincubated for 60 mins measured after 60 mins by TR-FRET Assay
Target sequence in this assay (P06239 whole entry): as the sequence (P06239 whole entry) above

[28] = target: T1, Tyrosine-protein kinase Lck; test: Inhibition of LCK relative to control; settings: concentration not given here
Target sequence in this assay (P06239 2-509 limits assumed): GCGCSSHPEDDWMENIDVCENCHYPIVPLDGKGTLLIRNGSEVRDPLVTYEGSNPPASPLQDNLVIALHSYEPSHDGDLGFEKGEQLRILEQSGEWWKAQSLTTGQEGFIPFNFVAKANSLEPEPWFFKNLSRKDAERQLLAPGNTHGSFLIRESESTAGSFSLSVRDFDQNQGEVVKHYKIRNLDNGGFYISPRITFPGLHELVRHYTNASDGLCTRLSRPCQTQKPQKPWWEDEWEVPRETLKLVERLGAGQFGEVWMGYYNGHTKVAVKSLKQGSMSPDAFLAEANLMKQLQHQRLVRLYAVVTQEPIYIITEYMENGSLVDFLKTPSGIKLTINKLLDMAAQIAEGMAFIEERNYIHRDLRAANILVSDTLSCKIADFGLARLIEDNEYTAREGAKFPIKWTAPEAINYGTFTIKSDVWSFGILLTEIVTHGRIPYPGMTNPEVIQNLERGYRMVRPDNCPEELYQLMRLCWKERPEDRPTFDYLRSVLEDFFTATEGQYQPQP

[29] = target: Serine/threonine-protein kinase Nek2 (Homo sapiens) (UniProt P51955); test: Inhibition of NEK2 relative to control; settings: concentration not given here
[30] = target: Serine/threonine-protein kinase MARK1 (Homo sapiens) (UniProt Q9P0L2); test: Inhibition of MARK1 relative to control; settings: concentration not given here
[31] = Clearance in mouse at 2 mg/kg, iv; format: ADME, organism-based; set-up: dose 2 mg/kg, route intravenous; settings: in vivo

Chain of Hepatocyte growth factor receptor (Homo sapiens), P08581 [M1250T] (P08581 whole entry M1250T): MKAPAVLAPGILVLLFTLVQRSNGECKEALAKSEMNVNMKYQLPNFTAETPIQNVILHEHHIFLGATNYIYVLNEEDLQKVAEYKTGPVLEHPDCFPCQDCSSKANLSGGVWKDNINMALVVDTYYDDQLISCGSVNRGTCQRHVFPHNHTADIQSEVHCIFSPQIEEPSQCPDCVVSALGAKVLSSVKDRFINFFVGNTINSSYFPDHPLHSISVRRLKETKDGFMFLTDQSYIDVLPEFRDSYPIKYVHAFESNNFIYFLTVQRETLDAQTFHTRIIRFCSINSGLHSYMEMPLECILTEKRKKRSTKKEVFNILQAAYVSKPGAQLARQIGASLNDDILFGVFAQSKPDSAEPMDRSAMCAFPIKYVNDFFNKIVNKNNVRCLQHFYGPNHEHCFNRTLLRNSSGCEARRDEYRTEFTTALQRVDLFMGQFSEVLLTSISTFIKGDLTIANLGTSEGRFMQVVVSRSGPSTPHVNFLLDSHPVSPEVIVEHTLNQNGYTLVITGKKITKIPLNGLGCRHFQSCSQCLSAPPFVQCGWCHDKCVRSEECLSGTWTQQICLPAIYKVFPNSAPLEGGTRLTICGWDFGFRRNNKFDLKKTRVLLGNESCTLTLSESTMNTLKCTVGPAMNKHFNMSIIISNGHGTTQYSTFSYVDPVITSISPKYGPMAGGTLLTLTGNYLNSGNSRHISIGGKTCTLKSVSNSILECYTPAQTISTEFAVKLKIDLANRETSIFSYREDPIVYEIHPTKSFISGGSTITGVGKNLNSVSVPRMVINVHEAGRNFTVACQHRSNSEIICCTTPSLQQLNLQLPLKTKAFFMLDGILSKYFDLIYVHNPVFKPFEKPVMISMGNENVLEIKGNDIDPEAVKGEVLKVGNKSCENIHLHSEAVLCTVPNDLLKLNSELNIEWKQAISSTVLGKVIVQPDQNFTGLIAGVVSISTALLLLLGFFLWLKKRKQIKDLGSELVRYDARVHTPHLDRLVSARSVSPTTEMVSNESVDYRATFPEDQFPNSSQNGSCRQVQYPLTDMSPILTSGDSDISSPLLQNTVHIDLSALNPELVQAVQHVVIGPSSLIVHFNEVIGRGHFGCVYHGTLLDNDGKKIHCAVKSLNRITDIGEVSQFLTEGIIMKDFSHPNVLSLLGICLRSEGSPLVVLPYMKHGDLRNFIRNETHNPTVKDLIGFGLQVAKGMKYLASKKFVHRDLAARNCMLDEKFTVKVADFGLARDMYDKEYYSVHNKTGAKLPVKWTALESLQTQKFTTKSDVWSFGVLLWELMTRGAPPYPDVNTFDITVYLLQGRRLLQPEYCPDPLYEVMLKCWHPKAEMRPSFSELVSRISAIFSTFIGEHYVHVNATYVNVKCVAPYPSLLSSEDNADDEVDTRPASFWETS

## Cc1ccccc1Nc1nc2cc(F)c(N(C)C(=O)/C=C/CN(C)C)cc2n2cncc12
[1]
  inhibition: 5%
[2]
  IC50: 109 nM
Mus musculus
  inhibition: Dose-dependent effect
[3]
  inhibition: -2%
[4]
  inhibition: 19%
[5]
  inhibition: 6%
[6]
  inhibition: 0%
[7]
  inhibition: 7%
[8]
  inhibition: -5%
[9]
  inhibition: 15%
[10]
  inhibition: 7%
[11]
  IC50: 892 nM
[11]; concentration not given here
  inhibition: 40%
[12]
  inhibition: 1%
[13]
  Vd: 6.2 L/kg
[14]
  inhibition: 8%
[15]
  inhibition: 4%
[16]
  inhibition: 42%
[17]
  inhibition: -3%
[18]
  IC50: 772 nM
[19]
  inhibition: 50%
Ephrin type-B receptor 3
  IC50: 350 nM
[20]
  IC50: 353 nM
[21]
  inhibition: -8%
[22]
  Tmax: 3 h
[23]
  inhibition: 7%
[24]
  IC50: 624 nM
[25]
  inhibition: -4%
[26]
  IC50: 611 nM
[26]; concentration not given here
  inhibition: 60%
[27]
  IC50: 755 nM
[28]
  inhibition: 25%
[29]
  inhibition: 10%
[30]
  inhibition: 8%
[31]
  clearance: 63 mL/min/kg
